Data as given in ChEMBL document CHEMBL5104212, “Green synthesis of 3-methyl-4-(hetero)aryl methylene isoxazole-5(4H)-ones using WEOFPA/glycerol: evaluation of anticancer and electrochemical behaviour properties” (RSC Med Chem, 2022).

Tests used:
A549 = experiment: Anticancer activity against human A549 cells assessed as inhibition of cell growth incubated for 48 hrs by MTT assay; assay type: functional, cell-based; details: A549, 48 h
In short: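 A549 cells were seeded in 96-well plates and held overnight at 37°C, 95% humidity, 5% CO₂. Compounds came from DMSO stock dilution series and were added at 100, 50, 25, 12.5, 6.25 and 3.125 μg/mL for 48 hrs. Wells were PBS-washed, given MTT for 4h at 37°C, and formazan was dissolved in DMSO. A570 was read, and survival was taken as mean test OD over mean negative-control OD ×100.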

[1] = Electrochemical behavior of the compound assessed as oxidation potential peak by measuring […] current in DMSO using Ag/AgCl reference electrode by cyclic voltammetry; assay type: physicochemical
[2] = Electrochemical behavior of the compound assessed as reduction potential peak by measuring […] current in DMSO using Ag/AgCl reference electrode by cyclic voltammetry; assay type: physicochemical

Row | Structure (SMILES) | IC50 (A549) [µM] | Activity [1] | Activity [2]
1 | CC1=NOC(=O)/C1=C/c1ccc[nH]1 | 183 | Active | Active
2 | COc1cccc2c1C(=O)c1c(O)c3c(c(O)c1C2=O)C[C@@](O)(C(=O)CO)C[C@@H]3O[C@H]1C[C@H](N)[C@H](O)[C@H](C)O1 [DOXORUBICIN] | 8.73 |  | 
3 | CC1=NOC(=O)/C1=C/c1c(Cl)[nH]c2ccccc12 | 8.99 | Active | Active
4 | CC1=NOC(=O)C1Cc1cccs1 (stereo not given) | 14.2 | Active | Active
5 | CC1=NOC(=O)/C1=C/c1c(O)ccc2ccccc12 | 22.8 | Active | Active
6 | CC1=NOC(=O)/C1=C/c1c[nH]c2ccccc12 | 107 | Active | Active
7 | CC1=NOC(=O)/C1=C/c1cn(-c2ccccc2)cc1-c1ccccc1 | 12.3 | Active | Active
8 | COc1ccc(/C=C2/C(=O)ON=C2C)cc1OC | 59.2 | Active | Active
9 | CC1=NOC(=O)/C1=C/c1c(-c2ccccc2)[nH]c2ccccc12 | 37.4 | Active | Active
